Legend:
[1] = biological target: T1, Acetylcholinesterase (Homo sapiens, UniProt P22303); experiment: Inhibition of human recombinant AChE using acetylthiocholine iodide as substrate preincubated for 20 mins before substrate addition by Ellman method
[2] = biological target: T2, Cholinesterase (Homo sapiens, UniProt P06276); experiment: Inhibition of human serum BChE using butyrylthiocholine iodide preincubated for 20 mins before substrate addition by Ellman method
How it was run: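 Ellman spectrophotometric assay in 0.1 M phosphate buffer. Enzymes were human recombinant AChE and human serum BChE. Inhibitor (at least 10 increasing concentrations, in duplicate) was preincubated 20 min at 37 °C. Acetylthiocholine iodide (450 µM, AChE) or butyrylthiocholine iodide (300 µM, BChE) was then added and reacted 5 min at 37 °C, with absorbance read at 414 nm. The no-inhibitor control set 100% activity. IC50 came from non-linear regression, at least 4 experiments.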

[3] = Antioxidant activity assessed as ABTS free radical scavenging activity measured as trolox equivalent after 1 hr by spectrophotometry; assay type: physicochemical
How it was run: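 ABTS radical cation generated by passing 5 mM ABTS stock through MnO2 and filtering; 245 µL radical solution added to 5 µL sample or trolox, stirred 30 s, kept dark 1 h, A734 read against MeOH blanks. Trolox calibration; expressed as µmol trolox/µmol compound; triplicate analyses, mean ± SEM of three experiments.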

[4] = Antioxidant activity assessed as DPPH free radical scavenging activity measured as trolox equivalent after 30 mins by spectrophotometry; assay type: physicochemical; set-up: unit not given beside the values; details: 0.5 h
How it was run: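 Sample or trolox (5 µL) mixed with 250 µL methanolic DPPH (0.025 g/L), shaken, held in darkness 30 min, absorbance at 515 nm. Calibrated with trolox solutions; reported as µmol trolox/µmol compound; triplicate, mean ± SEM of three experiments.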

[5] = Antioxidant activity assessed as total polyphenolics measured as gallic acid equivalent after 30 mins by Folin-Ciocalteu assay; assay type: physicochemical; details: 0.5 h
[6] = biological target: Amyloid-beta precursor protein (Homo sapiens) (UniProt P05067); experiment: Inhibition of aggregation of amyloid beta (1 to 42) (unknown origin) expressed in Escherichia coli BL21 (DE3) at 10 uM after 24 hrs by thioflavin S fluorescence assay
How it was run: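 E. coli BL21(DE3) carrying Aβ42 plasmid grown overnight at 37 °C in LB with kanamycin 50 µg/mL; diluted into LB with kanamycin, 1 mM IPTG, compound in DMSO and Th-S, grown 24 h at 37 °C, 1400 rpm; DMSO-only negative control. Th-S emission 455 nm (ex 375 nm) normalised to OD600, induced untreated cells set as 100%; mean ± SEM of four experiments.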

[7] = biological target: Microtubule-associated protein tau (Homo sapiens) (UniProt P10636); experiment: Inhibition of aggregation of TAU (unknown origin) expressed in Escherichia coli BL21 (DE3) at 10 uM after 24 hrs by thioflavin S fluorescence assay
How it was run: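 E. coli BL21(DE3) with pTARA (T7 RNA polymerase under pBAD) transformed with pRKT42 encoding four-repeat tau; overnight culture at 37 °C in M9 with 0.5% glucose, ampicillin 50 µg/mL, chloramphenicol 12.5 µg/mL. Th-S fluorescence at 455 nm (ex 375 nm) normalised to OD600, with induced untreated cells as 100%; mean ± SEM of four experiments.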

[8] = in vitro; details: PAMPA
[9] = biological target: T1, Acetylcholinesterase; experiment: Inhibition of human recombinant AChE using acetylthiocholine iodide as substrate at 10 uM preincubated for 20 mins before substrate addition by Ellman method
[10] = biological target: T2, Cholinesterase; experiment: Inhibition of human serum BChE using butyrylthiocholine iodide at 10 uM preincubated for 20 mins before substrate addition by Ellman method

T1 sequence (P22303 whole entry): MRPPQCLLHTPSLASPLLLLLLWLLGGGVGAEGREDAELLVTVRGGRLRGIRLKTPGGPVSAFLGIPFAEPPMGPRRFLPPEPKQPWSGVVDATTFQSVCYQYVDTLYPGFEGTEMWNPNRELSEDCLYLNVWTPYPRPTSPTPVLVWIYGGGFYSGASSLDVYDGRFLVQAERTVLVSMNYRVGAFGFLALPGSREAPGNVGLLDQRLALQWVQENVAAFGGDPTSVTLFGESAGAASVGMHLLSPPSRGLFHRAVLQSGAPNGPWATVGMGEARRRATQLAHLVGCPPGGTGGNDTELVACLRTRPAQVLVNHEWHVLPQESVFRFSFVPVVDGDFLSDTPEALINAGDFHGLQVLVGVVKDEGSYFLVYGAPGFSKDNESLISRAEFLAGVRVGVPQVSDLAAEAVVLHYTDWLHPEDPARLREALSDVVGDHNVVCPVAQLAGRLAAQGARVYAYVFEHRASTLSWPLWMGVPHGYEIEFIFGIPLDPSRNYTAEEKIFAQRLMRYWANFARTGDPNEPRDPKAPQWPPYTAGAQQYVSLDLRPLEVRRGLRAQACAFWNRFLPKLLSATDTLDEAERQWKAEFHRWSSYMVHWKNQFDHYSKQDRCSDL
T2 sequence (P06276 whole entry): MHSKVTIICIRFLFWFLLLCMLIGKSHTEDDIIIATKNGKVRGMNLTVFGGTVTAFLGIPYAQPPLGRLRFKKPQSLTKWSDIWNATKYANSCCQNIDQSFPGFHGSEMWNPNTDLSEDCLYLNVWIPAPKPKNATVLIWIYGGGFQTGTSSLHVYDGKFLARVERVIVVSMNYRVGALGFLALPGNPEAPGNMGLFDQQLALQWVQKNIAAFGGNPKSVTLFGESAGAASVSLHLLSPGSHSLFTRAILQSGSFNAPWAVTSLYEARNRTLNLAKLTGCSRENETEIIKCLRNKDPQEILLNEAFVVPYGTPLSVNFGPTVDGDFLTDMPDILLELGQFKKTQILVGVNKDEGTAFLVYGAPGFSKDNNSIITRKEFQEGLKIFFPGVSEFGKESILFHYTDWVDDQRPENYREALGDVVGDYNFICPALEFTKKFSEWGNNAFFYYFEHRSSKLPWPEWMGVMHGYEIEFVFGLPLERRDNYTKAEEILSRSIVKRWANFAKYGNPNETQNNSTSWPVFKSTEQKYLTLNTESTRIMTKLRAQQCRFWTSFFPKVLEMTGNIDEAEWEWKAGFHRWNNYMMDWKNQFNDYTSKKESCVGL
Chain of Microtubule-associated protein tau (Homo sapiens) (P10636 whole entry): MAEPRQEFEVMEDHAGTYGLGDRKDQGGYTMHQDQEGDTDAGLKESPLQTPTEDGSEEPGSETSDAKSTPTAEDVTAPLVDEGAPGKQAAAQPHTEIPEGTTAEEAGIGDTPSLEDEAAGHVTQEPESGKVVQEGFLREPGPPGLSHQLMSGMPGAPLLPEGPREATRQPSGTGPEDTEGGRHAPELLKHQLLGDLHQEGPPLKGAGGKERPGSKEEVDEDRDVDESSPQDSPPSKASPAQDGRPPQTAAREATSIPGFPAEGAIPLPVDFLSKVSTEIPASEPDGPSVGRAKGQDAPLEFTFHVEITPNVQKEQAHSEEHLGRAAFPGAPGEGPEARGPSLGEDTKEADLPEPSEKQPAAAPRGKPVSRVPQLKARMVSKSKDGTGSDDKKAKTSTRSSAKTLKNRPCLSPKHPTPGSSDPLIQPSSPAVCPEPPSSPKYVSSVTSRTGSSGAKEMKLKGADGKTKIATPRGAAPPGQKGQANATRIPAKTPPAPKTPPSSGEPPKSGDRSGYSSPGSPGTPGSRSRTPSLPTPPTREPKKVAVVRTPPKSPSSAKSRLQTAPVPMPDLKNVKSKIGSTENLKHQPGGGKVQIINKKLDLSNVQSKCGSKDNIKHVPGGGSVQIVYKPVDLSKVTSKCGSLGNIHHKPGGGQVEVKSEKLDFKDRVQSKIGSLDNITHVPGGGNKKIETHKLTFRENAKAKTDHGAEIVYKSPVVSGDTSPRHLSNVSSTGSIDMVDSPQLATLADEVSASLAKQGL
Chain of Amyloid-beta precursor protein (Homo sapiens) (P05067 whole entry): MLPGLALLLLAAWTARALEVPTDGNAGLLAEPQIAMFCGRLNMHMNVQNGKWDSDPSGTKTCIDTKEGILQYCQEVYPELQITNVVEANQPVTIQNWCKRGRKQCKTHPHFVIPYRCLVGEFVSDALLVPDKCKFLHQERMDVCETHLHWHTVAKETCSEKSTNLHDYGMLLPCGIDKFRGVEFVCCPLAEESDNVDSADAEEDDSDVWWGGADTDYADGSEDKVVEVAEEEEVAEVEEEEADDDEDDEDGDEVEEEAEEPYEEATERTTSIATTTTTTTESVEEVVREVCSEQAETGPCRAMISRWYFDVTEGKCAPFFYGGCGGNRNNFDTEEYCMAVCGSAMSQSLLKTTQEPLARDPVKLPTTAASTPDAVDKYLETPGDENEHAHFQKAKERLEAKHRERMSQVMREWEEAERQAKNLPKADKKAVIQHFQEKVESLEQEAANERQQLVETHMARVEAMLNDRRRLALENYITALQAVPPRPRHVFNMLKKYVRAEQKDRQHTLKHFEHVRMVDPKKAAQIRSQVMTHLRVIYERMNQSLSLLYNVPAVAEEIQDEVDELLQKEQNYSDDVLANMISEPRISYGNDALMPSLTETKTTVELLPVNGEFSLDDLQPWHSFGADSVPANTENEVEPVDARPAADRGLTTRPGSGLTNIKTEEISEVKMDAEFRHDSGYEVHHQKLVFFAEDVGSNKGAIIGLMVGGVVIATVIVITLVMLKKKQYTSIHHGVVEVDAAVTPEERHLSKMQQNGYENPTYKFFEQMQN

## COc1cc(CCC(=O)/C=C/c2ccc(CNc3c4c(nc5cc(Cl)ccc35)CC3CC(C)=CC4C3)cc2)ccc1O (stereo not given)
[1]
  IC50: 18.3 nM
[2]
  IC50: 742 nM
[3]
  Activity: 10.5
[4]
  Activity: 8.8
[5]
  Activity: 50 mgequiv/g
[6]
  inhibition: 70.6%
[7]
  inhibition: 51%
[8]
  Papp: 6.5 ×10⁻⁶ cm/s

## CC1=CC2Cc3nc4cc(Cl)ccc4c(N)c3C(C1)C2 (stereo not given) [HUPRINE Y]
[3]
  Activity: 2.6
[4]
  Activity: 1
[5]
  Activity: 10.2 mgequiv/g
[6]
  inhibition: 8.9%
[7]
  inhibition: 7.6%

## O=C(O)c1cc(O)c(O)c(O)c1 [GALLIC ACID]
[3]
  Activity: 18.6
[4]
  Activity: 10.3
[5]
  Activity: 1033 mgequiv/g

## CCCCC/C=C/C(=O)CCc1ccc(O)c(OC)c1 [SHOGAOL]
[3]
  Activity: 26.2
[4]
  Activity: 12.2
[5]
  Activity: 384 mgequiv/g
[6]
  inhibition: 10.5%
[7]
  inhibition: 9.2%
[9]
  inhibition: 28%
[10]
  inhibition: 6%
[8]
  Papp: 14.7 ×10⁻⁶ cm/s

## COc1cc(CCC(=O)/C=C/CCCNc2c3c(nc4cc(Cl)ccc24)CC2CC(C)=CC3C2)ccc1O (stereo not given)
[1]
  IC50: 6.7 nM
[2]
  IC50: 982 nM
[3]
  Activity: 7.6
[4]
  Activity: 6.6
[5]
  Activity: 29.8 mgequiv/g
[6]
  inhibition: 39.3%
[7]
  inhibition: 35.2%
[8]
  Papp: 11.7 ×10⁻⁶ cm/s

## COc1cc(CCC(=O)/C=C/c2ccc(CNc3c4c(nc5cc(Cl)ccc35)CC3CC(C)=CC4C3)cc2)cc(CN(C)C)c1O (stereo not given)
[1]
  IC50: 21.1 nM
[2]
  IC50: 181 nM
[3]
  Activity: 11.8
[4]
  Activity: 2.8
[5]
  Activity: 68.8 mgequiv/g
[6]
  inhibition: 53.9%
[7]
  inhibition: 40.1%
[8]
  Papp: 8.4 ×10⁻⁶ cm/s

Source: ChEMBL document CHEMBL3352812, “Shogaol-huprine hybrids: dual antioxidant and anticholinesterase agents with β-amyloid and tau anti-aggregating properties” (Bioorg Med Chem, 2014)
